Assay [1] deals with DU-145. The assay is described as follows: Cytotoxicity against human DU145 cells by SRB assay. The assay is classed as functional. (The SRB assay estimates cell density from bound dye.)
A further assay deals with SN12C. Nature of the assay: Cytotoxicity against human SN12C cells by SRB assay. It is filed as functional.
Another assay has as its system UACC-62. Nature of the assay: Cytotoxicity against human UACC62 cells by SRB assay. The assay is classed as functional.
Assay [2] concerns HCT-116. The assay is described as follows: Cytotoxicity against human HCT116 cells by SRB assay. The assay is classed as functional.
Another assay has as its system HOP-62. The assay is described as follows: Cytotoxicity against human HOP62 cells by SRB assay. It is filed as functional.
Assay [3] deals with T1, DNA topoisomerase 1 (Homo sapiens) (UniProt P11387).
T1 sequence (whole entry): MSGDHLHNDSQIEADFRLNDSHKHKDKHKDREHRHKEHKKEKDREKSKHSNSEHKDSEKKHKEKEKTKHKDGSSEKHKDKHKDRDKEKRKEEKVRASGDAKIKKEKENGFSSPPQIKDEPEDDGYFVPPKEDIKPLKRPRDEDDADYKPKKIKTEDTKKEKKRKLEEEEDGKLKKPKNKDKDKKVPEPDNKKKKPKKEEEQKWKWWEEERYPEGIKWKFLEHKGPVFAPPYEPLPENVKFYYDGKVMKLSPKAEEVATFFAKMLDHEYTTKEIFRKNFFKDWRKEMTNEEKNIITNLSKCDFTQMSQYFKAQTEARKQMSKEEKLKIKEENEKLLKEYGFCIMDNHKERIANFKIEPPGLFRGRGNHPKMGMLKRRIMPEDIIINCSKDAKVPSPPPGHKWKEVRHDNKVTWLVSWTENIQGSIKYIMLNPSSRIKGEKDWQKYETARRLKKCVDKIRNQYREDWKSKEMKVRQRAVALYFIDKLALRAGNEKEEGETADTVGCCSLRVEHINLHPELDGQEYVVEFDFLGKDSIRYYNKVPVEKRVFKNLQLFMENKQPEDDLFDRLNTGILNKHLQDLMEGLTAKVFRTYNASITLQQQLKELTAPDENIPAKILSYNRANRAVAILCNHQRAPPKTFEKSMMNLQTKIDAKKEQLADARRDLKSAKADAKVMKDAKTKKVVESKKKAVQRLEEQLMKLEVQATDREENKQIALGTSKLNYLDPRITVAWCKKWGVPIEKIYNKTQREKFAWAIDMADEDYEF
Nature of the assay: Inhibition of human recombinant topoisomerase 1 using radiolabeled DNA as substrate at 100 uM after 20 mins by SDS-PAGE. In a few lines:
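A 117 bp oligonucleotide was 3′-end-labelled with [α-32P]dGTP by Klenow fill-in. Reactions were stopped with 0.5% SDS and run on 20% denaturing polyacrylamide gels. Cleavage bands were scored visually on a semiquantitative scale.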

A short description of assay [4]: Resistance ratio of GI50 for human mitoxantrone-resistant H460 cells to GI50 for human H460 cells. It is filed as functional. In a few lines: (§1)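 Relative resistance = GI50 in the resistant subline divided by GI50 in the parental line. Both GI50s came from 72 h continuous-exposure MTS growth assays, each based on at least two independent determinations.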
Assay [5] can be described thus: Cytotoxicity against human mitoxantrone-resistant H460 cells after 72 hrs by MTT assay. The assay is classed as functional. As to conditions: NCI-H460, 72 h. In a few lines: (§2)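 Cells were seeded 24 h before dosing and exposed continuously for 72 h. Growth was read by colorimetric MTS assay and expressed relative to vehicle-treated controls set at 100. GI50 is the level giving 50% growth inhibition, from at least two independent determinations. HCT116 and siTop1 cells were kept in RPMI 1640/10% FBS with 100 μg/mL hygromycin; RC0.1 in RPMI 1640/10% FBS.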

The nature of assay [6]: Resistance ratio of GI50 for vinblastine-resistant human KBV1 cells to GI50 for human KB 3.1 cells. The assay is classed as functional.
Assay [7] in a line: Cytotoxicity against human H460 cells after 72 hrs by MTT assay. The assay is classed as functional. Conditions: NCI-H460, 72 h. In a few lines:
as §2

Assay [8] in a line: Cytotoxicity against vinblastine-resistant human KBV1 cells after 72 hrs by MTT assay. The assay is classed as functional. As to conditions: KB-V1, 72 h. In a few lines: as §2
Assay [9] is described as follows: Cytotoxicity against human KB 3.1 cells after 72 hrs by MTT assay. The assay is classed as functional. As to conditions: KB 3-1, 72 h. In a few lines: as §2
In general terms: Tetrazolium assays rely on reduction of a dye to a coloured formazan, in cell work by metabolically active cells.

Assay [10] relates to HCT-116. The assay is described as follows: Resistance ratio of GI50 for human HCT116 cells transfected with Top1-siRNA to GI50 for human HCT116 cells. It is filed as functional. The gist of the method:
as §1

The test system of assay [11] is HCT-116. The assay is described as follows: Cytotoxicity against human HCT116 cells transfected with Top1-siRNA after 72 hrs by MTT assay. The assay is classed as functional. Conditions: HCT-116, 72 h. The gist of the method: as §2
The test system of assay [12] is HCT-116. The assay is described as follows: Cytotoxicity against human HCT116 cells after 72 hrs by MTT assay. As to conditions: HCT-116, 72 h. The assay is classed as functional. The gist of the method: as §2
In assay [13] the test system is DU-145. The assay is described as follows: Resistance ratio of GI50 for human RC0.1 cells to GI50 for human DU145 cells. The assay is classed as functional. The gist of the method:
as §1

A short description of assay [14]: Cytotoxicity against human RC0.1 cells after 72 hrs by MTT assay. The assay is classed as functional. The gist of the method: as §2
The subject of assay [15] is DU-145. Nature of the assay: Cytotoxicity against human DU145 cells after 72 hrs by MTT assay. It is filed as functional. As to conditions: DU-145, 72 h. In a few lines:
as §2

The subject of assay [16] is HCT-116. The assay is described as follows: Cell cycle arrest in human HCT116 cells assessed as accumulation at G2 phase at 1 uM incubated for 1 hr followed by compound washout measured after 6 to 48 hrs by propidium iodide staining-based FACS analysis. The assay is classed as functional. The gist of the method: (§3)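 HCT116 cells exposed to 1 μM drug for 1 h, then kept in drug-free medium for the stated times. Fixed cells were stained with propidium iodide and analysed by flow cytometry for DNA content histograms. Phase distributions were computed from the histograms.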
A general note: Flow cytometry measures light scatter and fluorescence of single cells or particles in a stream.

In assay [17] the test system is HCT-116. Nature of the assay: Cell cycle arrest in human HCT116 cells assessed as accumulation at S phase at 1 uM incubated for 1 hr followed by compound washout measured after 3 hrs by propidium iodide staining-based FACS analysis. It is filed as functional. The gist of the method:
as §3

The subject of assay [18] is HCT-116. Nature of the assay: Cell cycle arrest in human HCT116 cells at 1 uM incubated for 1 hr followed by compound washout measured up to 1 hr by propidium iodide staining-based FACS analysis. The assay is classed as functional. In a few lines: as §3
Assay [19] deals with HCT-116. The assay is described as follows: Cell cycle arrest in human HCT116 cells at 1 uM after 1 hr by propidium iodide staining-based FACS analysis. It is filed as functional. In a few lines: as §3
The target in assay [20] is T1, DNA topoisomerase 1 (Homo sapiens). The assay is described as follows: Inhibition of human recombinant topoisomerase 1 in human HCT116 cells assessed as DNA-protein cross linking at 1 uM incubated for 1 hr followed by compound washout measured after 1 hr. The assay is classed as cell-based. Conditions: HCT-116. In a few lines:
(§4)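 In HCT116 cells, Top1 cleavage complexes were quantified as DNA–protein cross-links by alkaline elution, plotting the fraction of DNA retained on the filter against time. Persistence was read 1 h after drug removal. The negative control was untreated cells given 30 Gy irradiation to create strand breaks.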

The target is the same in assay [21]. The assay is described as follows: Inhibition of human recombinant topoisomerase 1 in human HCT116 cells assessed as DNA-protein cross linking at 1 uM after 1 hr. Conditions: HCT-116. It is filed as cell-based. In a few lines: as §4
The target is the same in assay [22]. Nature of the assay: Inhibition of human recombinant topoisomerase 1 in human HCT116 cells assessed as reversal of topoisomerase 1-DNA cleavage complex stabilization at 1 uM incubated for 1 hr followed by compound washout measured after 24 hrs by DNA immunoblotting analysis. The assay is classed as cell-based. Conditions: HCT-116. The gist of the method: (§5)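 10^6 HCT116 cells were treated with 1 μM for 1 h, and for reversal were held in drug-free medium for the set times. Cells were lysed with DNAzol and genomic DNA was isolated and sonicated. Serial dilutions were slot-blotted onto membranes and Top1–DNA complexes detected with the C21 anti-Top1 monoclonal antibody by immunoblotting (ICE method).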

For assay [23] the target is unchanged. Nature of the assay: Inhibition of human recombinant topoisomerase 1 in human HCT116 cells assessed as reversal of topoisomerase 1-DNA cleavage complex stabilization at 1 uM incubated for 1 hr followed by compound washout measured up to 6 hrs by DNA immunoblotting analysis. It is filed as cell-based. As to conditions: HCT-116. In a few lines: as §5
For assay [24] the target is unchanged. The assay is described as follows: Inhibition of human recombinant topoisomerase 1 in human HCT116 cells assessed as stabilization of topoisomerase 1-DNA cleavage complex at 1 uM after 1 hr by DNA immunoblotting analysis. It is filed as cell-based. Conditions: HCT-116. The gist of the method: as §5
For the next assay, the system named is MCF7. The assay is described as follows: Cytotoxicity against human MCF7 cells by SRB assay. It is filed as functional.
The subject of the next assay is OVCAR-3. The assay is described as follows: Cytotoxicity against human OVCAR3 cells by SRB assay. It is filed as functional.
For another assay, the system named is SF-539. The assay is described as follows: Cytotoxicity against human SF539 cells by SRB assay. It is filed as functional.
The target in assay [25] is T1, DNA topoisomerase 1 (Homo sapiens). The assay is described as follows: Inhibition of human recombinant topoisomerase 1 using radiolabeled DNA as substrate at 0.1 to 100 uM after 20 mins by SDS-PAGE. In a few lines:
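Baculovirus-purified human recombinant Top1 with ~2 nM of a 117 bp oligonucleotide, 3′-end-labeled with [α-32P]dGTP by Klenow fill-in. Drugs at 0.1, 1, 10, 100 μM; 25 °C, 20 min. Stopped with 0.5% SDS, run on 20% denaturing PAGE, phosphorimaged. Cleavage bands scored visually against camptothecin standard.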

The test system of assay [26] is HCT-116. The assay is described as follows: Induction of DNA damage in human HCT116 cells assessed as induction of histone gamma-H2AX level at 1 uM after 1 hr by flow cytometry.

The source made the active and inactive calls. No cut-off for these calls is given here.

The term GI50 denotes the concentration that inhibits growth by half. Read a high GI50 as lower sensitivity of the cells. For `COc1cc2c3c(n(C)c(=O)c2cc1OC)-c1cc2c(cc1C3=O)OCO2`, the GI50 in the assay with DU-145 [1] is 37 µM; with SN12C, 68 µM; in the assay with UACC-62 it was 4.2 µM; in the assay with HCT-116 [2], 35 µM; with HOP-62 it was 1300 nM. Further, the inhibition result in [3] is “Active”.
Turning to `COc1cnc2c(c1)C(=O)c1c-2n(CCCn2ccnc2)c(=O)c2cc([N+](=O)[O-])ccc12.Cl`, the RatioGI50 was 19.05 in [4], 1.02 in assay [6], 3.24 with HCT-116 [10] and more than 21.88 with DU-145 [13]. Also, the GI50 in assay [5] is 417 nM; in assay [7], 21.9 nM; in assay [8], 427 nM; in assay [9] it was 417 nM; in the assay on HCT-116 [11], 70.8 nM; with HCT-116 [12], 21.9 nM. Moreover, the GI50 was more than 1000 nM in [14]; 45.7 nM in the assay with DU-145 [15]; less than 0.01 µM with DU-145 [1]; less than 10 nM in the assay with MCF7; less than 0.01 µM in the assay on SN12C; 25 nM with OVCAR-3. Besides, the GI50 with UACC-62 is less than 0.01 µM; in the assay on SF-539, less than 10 nM; in the assay on HCT-116 [2], less than 0.01 µM; in the assay on HOP-62 it was less than 10 nM. In addition, the outcome in the assay with HCT-116 [16], in the assay with HCT-116 [17], in the assay with HCT-116 [18] and in the assay on HCT-116 [19] was Active. The inhibition entry in assay [20], in [21], in assay [22], in assay [23], in assay [24] and in assay [25] was “Active” in each case. For the same compound, in the assay on HCT-116 [26], the Activity came out at 37.3%.

The record behind these values is ChEMBL document CHEMBL3124896, “Optimization of the lactam side chain of 7-azaindenoisoquinoline topoisomerase I inhibitors and mechanism of action studies in cancer cells” (2014).
